Test results from publication PMC11904594 (Current Research in Microbial Sciences, 2025).
Values after ≈ are worked out from the molar mass of the structure shown.

Experiments:
S. aureus ATCC 29,213 [1] = test: MIC, broth microdilution; format: cell-based, Staphylococcus aureus; conditions: MHB II, 10^6 CFU/ml, 37 °C, 24 h, triplicate
In short: (§1)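 Broth microdilution per CLSI. Strains were freshly plated on LB agar from glycerol stocks; the colistin-resistant lpxD mutant was plated on LB with 10 µg/ml colistin. Inoculum was 10^6 CFU/ml in Mueller Hinton broth II with two-fold dilutions of test compound from 100 to 0.10 µg/ml, incubated at 37 °C for 24 h. MIC was the lowest concentration with no growth.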

S. aureus MRSA USA 300 [2] = test: MIC, broth microdilution; format: cell-based, Staphylococcus aureus; conditions: MHB II, 10^6 CFU/ml, 37 °C, 24 h, triplicate
In short: as §1

[3] = test system: P. aeruginosa ATCC 27,853; test: MIC, broth microdilution; format: cell-based, Pseudomonas aeruginosa; conditions: MHB II, 10^6 CFU/ml, 37 °C, 24 h, triplicate
In short: as §1

P. aeruginosa (ST175–1) [4] = test: MIC, broth microdilution; format: cell-based, Pseudomonas aeruginosa; conditions: MHB II, 10^6 CFU/ml, 37 °C, 24 h, triplicate
In short: as §1

A. baumannii ATCC 19,606 [5] = test: MIC, broth microdilution; format: cell-based, Acinetobacter baumannii; conditions: MHB II, 10^6 CFU/ml, 37 °C, 24 h, triplicate
In short: as §1

A. baumannii IB010 [6] = test: MIC, broth microdilution; format: cell-based, Acinetobacter baumannii; conditions: MHB II, 10^6 CFU/ml, 37 °C, 24 h, triplicate
In short: as §1

A. baumannii Ab-1 [7] = test: MIC, broth microdilution; format: cell-based, Acinetobacter baumannii; conditions: MHB II, 10^6 CFU/ml, 37 °C, 24 h, triplicate
In short: as §1

[8] = test system: K. pneumoniae ATCC 43,816; test: MIC, broth microdilution; format: cell-based, Klebsiella pneumoniae; conditions: MHB II, 10^6 CFU/ml, 37 °C, 24 h, triplicate
In short: as §1

K. pneumoniae CG258 [9] = test: MIC, broth microdilution; format: cell-based, Klebsiella pneumoniae; conditions: MHB II, 10^6 CFU/ml, 37 °C, 24 h, triplicate
In short: as §1

E. coli ATCC 25,922 [10] = test: MIC, broth microdilution; format: cell-based, Escherichia coli; conditions: MHB II, 10^6 CFU/ml, 37 °C, 24 h, triplicate
In short: as §1

E. coli ESBL 1057.1 [11] = test: MIC, broth microdilution; format: cell-based, Escherichia coli; conditions: MHB II, 10^6 CFU/ml, 37 °C, 24 h, triplicate
In short: as §1

S. aureus ATCC 29,213 [12] = test: Minimum bactericidal concentration; format: cell-based, Staphylococcus aureus; conditions: lowest concentration reducing at least 99.9 % of growth, plated on LB, 37 °C, 24 h, triplicate
S. aureus MRSA USA 300 [13] = test: Minimum bactericidal concentration; format: cell-based, Staphylococcus aureus; conditions: lowest concentration reducing at least 99.9 % of growth, plated on LB, 37 °C, 24 h, triplicate
[14] = test system: P. aeruginosa ATCC 27,853; test: Minimum bactericidal concentration; format: cell-based, Pseudomonas aeruginosa; conditions: lowest concentration reducing at least 99.9 % of growth, plated on LB, 37 °C, 24 h, triplicate
P. aeruginosa (ST175–1) [15] = test: Minimum bactericidal concentration; format: cell-based, Pseudomonas aeruginosa; conditions: lowest concentration reducing at least 99.9 % of growth, plated on LB, 37 °C, 24 h, triplicate
A. baumannii ATCC 19,606 [16] = test: Minimum bactericidal concentration; format: cell-based, Acinetobacter baumannii; conditions: lowest concentration reducing at least 99.9 % of growth, plated on LB, 37 °C, 24 h, triplicate
A. baumannii IB010 [17] = test: Minimum bactericidal concentration; format: cell-based, Acinetobacter baumannii; conditions: lowest concentration reducing at least 99.9 % of growth, plated on LB, 37 °C, 24 h, triplicate
A. baumannii Ab-1 [18] = test: Minimum bactericidal concentration; format: cell-based, Acinetobacter baumannii; conditions: lowest concentration reducing at least 99.9 % of growth, plated on LB, 37 °C, 24 h, triplicate
[19] = test system: K. pneumoniae ATCC 43,816; test: Minimum bactericidal concentration; format: cell-based, Klebsiella pneumoniae; conditions: lowest concentration reducing at least 99.9 % of growth, plated on LB, 37 °C, 24 h, triplicate
K. pneumoniae CG258 [20] = test: Minimum bactericidal concentration; format: cell-based, Klebsiella pneumoniae; conditions: lowest concentration reducing at least 99.9 % of growth, plated on LB, 37 °C, 24 h, triplicate
E. coli ATCC 25,922 [21] = test: Minimum bactericidal concentration; format: cell-based, Escherichia coli; conditions: lowest concentration reducing at least 99.9 % of growth, plated on LB, 37 °C, 24 h, triplicate
E. coli ESBL 1057.1 [22] = test: Minimum bactericidal concentration; format: cell-based, Escherichia coli; conditions: lowest concentration reducing at least 99.9 % of growth, plated on LB, 37 °C, 24 h, triplicate
[23] = test system: 11 bacterial strains (S. aureus, P. aeruginosa, A. baumannii, K. pneumoniae, E. coli); test: Antimicrobial activity screening, summary over groups of strains; format: cell-based; conditions: 50 µg/ml screen; all strains, Gram-negative and Gram-positive
K. pneumoniae CG258 [24] = test: Time-kill assay; format: cell-based, Klebsiella pneumoniae; conditions: 24 h
In short: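 Broth without compound was the growth control. Samples taken at 0, 3, 6 and 24 h were diluted and plated on MH II agar for CFU counts. Each curve was run at least in duplicate.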

[25] = test system: Galleria mellonella larvae; test: In vivo toxicity in Galleria mellonella larvae; conditions: G. mellonella larvae, 50 µg/larvae (10 μl of 5 mg/ml), 30 °C, N=10 per group
In short: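 Sixth-instar Galleria mellonella larvae (200–300 mg) were held in sawdust at 4 °C until use. Groups of ten were injected with 10 μl of test compound, colistin or 0.9 % NaCl saline control into the second rear proleg, then kept at 30 °C.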

erythrocytes = conditions: percent hemolysis at 150 μM (table footnote); ref Oddo et al., 2016; cited from earlier work

`CC[C@@H](C)[C@@H](NC(=O)[C@@H](CCCCN)NC(=O)[C@@H](CCCCN)NC(=O)[C@@H](Cc1ccccc1)NC(=O)[C@@H](CC(C)C)NC(=O)[C@@H](CCCCN)NC(=O)[C@H](N)CCCCN)C(=O)N[C@H](CC(C)C)C(=O)N[C@H](CCCNC(=N)N)C(=O)N[C@H](Cc1ccc(O)cc1)C(=O)N[C@H](CC(C)C)C(N)=O` [BP607, reference compound] gave an MIC (S. aureus ATCC 29,213 [1]) of 50 µg/mL (≈ 34.5 µM), an MIC (S. aureus MRSA USA 300 [2]) of 50 µg/mL (≈ 34.5 µM) and an MIC [3] of 25 µg/mL (≈ 17.3 µM). The MIC (P. aeruginosa (ST175–1) [4]) was 50 µg/mL (≈ 34.5 µM), the MIC (A. baumannii ATCC 19,606 [5]) was 3.13 µg/mL (≈ 2.16 µM) and the MIC (A. baumannii IB010 [6]) was 25 µg/mL (≈ 17.3 µM). The MIC (A. baumannii Ab-1 [7]) was 6.25 µg/mL (≈ 4.31 µM), the MIC [8] was 12.5 µg/mL (≈ 8.63 µM) and the MIC (K. pneumoniae CG258 [9]) was 12.5 µg/mL (≈ 8.63 µM). For the same molecule, the MIC (E. coli ATCC 25,922 [10]) was 6.25 µg/mL (≈ 4.31 µM), the MIC (E. coli ESBL 1057.1 [11]) was 12.5 µg/mL (≈ 8.63 µM) and the MBC (S. aureus ATCC 29,213 [12]) was 50 µg/mL (≈ 34.5 µM). It also gave an MBC (S. aureus MRSA USA 300 [13]) of 50 µg/mL (≈ 34.5 µM), an MBC [14] of 25 µg/mL (≈ 17.3 µM) and an MBC (P. aeruginosa (ST175–1) [15]) of 100 µg/mL (≈ 69 µM). For the same molecule, the MBC (A. baumannii ATCC 19,606 [16]) was 6.25 µg/mL (≈ 4.31 µM), the MBC (A. baumannii IB010 [17]) was 50 µg/mL (≈ 34.5 µM) and the MBC (A. baumannii Ab-1 [18]) was 6.25 µg/mL (≈ 4.31 µM). For the same molecule, the MBC [19] was 12.5 µg/mL (≈ 8.63 µM), the MBC (K. pneumoniae CG258 [20]) was 12.5 µg/mL (≈ 8.63 µM) and the MBC (E. coli ATCC 25,922 [21]) was 6.25 µg/mL (≈ 4.31 µM). For the same molecule, the MBC (E. coli ESBL 1057.1 [22]) was 12.5 µg/mL (≈ 8.63 µM), the “growth inhibition of all the strains” value [23] was “≈ 90%” and the “bactericidal activity in time-kill assay” value (K. pneumoniae CG258 [24]; peptide at 2× MIC) was “bactericidal”. The “bactericidal activity in time-kill assay” value (K. pneumoniae CG258 [24]; peptide at the MIC) was “maintained this bactericidal effect”, the “mortality after 24h” value [25] was 80% and the Hemolysis (erythrocytes) was 42%.
